ChEMBL document CHEMBL1156767, “Indol-3-ylcycloalkyl ketones: effects of N1 substituted indole side chain variations on CB(2) cannabinoid receptor activity” (J Med Chem, 2010)

Legend:
[1] = biological target: T1, Cannabinoid receptor 2 (Homo sapiens, UniProt P34972); experiment: Displacement of [3H]CP-55940 from human recombinant CB2 receptor expressed in HEK293 cells; assay type: cell-based
[2] = biological target: Cannabinoid receptor 1 (Homo sapiens, UniProt P21554); experiment: Displacement of [3H]CP-55940 from human recombinant CB1 receptor expressed in CHO cells; assay type: cell-based; conditions: read-out: Ki
[3] = species: Homo sapiens; experiment: Selectivity ratio of Ki for human recombinant CB1 receptor to Ki for human recombinant CB2 receptor
Summary of the method: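 Membranes were from HEK cells stably expressing human CB2 and CHO cells stably expressing human CB1. Competition was run against 0.5 nM [3H]CP-55,940 in 50 mM Tris-HCl pH 7.4, 2.5 mM EDTA, 5 mM MgCl2, 0.05% fatty-acid-free BSA, for 90 min at 30 °C, then filtered. Nonspecific binding was set with 10 μM unlabeled CP-55,940. Ki came from one-site fits. Mean ± SEM, ≥3 experiments in duplicate.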

[4] = biological target: T1, Cannabinoid receptor 2; experiment: Agonist activity at human recombinant CB2 receptor expressed in HEK293 cells coexpressing Galphaq/o5 assessed as calcium mobilization by FLIPR assay; assay type: functional, cell-based
Summary of the method: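 HEK cells stably coexpressing human CB2 and chimeric Gαq/o5 were seeded at 75 000 cells/well the day before and loaded with no-wash calcium dye. Mean ± SEM, ≥3 experiments in duplicate.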

[5] = biological target: T1, Cannabinoid receptor 2; experiment: Agonist activity at human recombinant CB2 receptor expressed in HEK293 cells coexpressing Galphaq/o5 assessed as calcium mobilization by FLIPR assay relative to CP-55940; assay type: functional, cell-based
Summary of the method: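 HEK cells stably coexpressing human CB2 and chimeric Gαq/o5 were seeded at 75 000 cells/well the day before and loaded with no-wash calcium dye. […] Mean ± SEM, ≥3 experiments in duplicate.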

Cannabinoid receptor 1, sequence (P21554 whole entry): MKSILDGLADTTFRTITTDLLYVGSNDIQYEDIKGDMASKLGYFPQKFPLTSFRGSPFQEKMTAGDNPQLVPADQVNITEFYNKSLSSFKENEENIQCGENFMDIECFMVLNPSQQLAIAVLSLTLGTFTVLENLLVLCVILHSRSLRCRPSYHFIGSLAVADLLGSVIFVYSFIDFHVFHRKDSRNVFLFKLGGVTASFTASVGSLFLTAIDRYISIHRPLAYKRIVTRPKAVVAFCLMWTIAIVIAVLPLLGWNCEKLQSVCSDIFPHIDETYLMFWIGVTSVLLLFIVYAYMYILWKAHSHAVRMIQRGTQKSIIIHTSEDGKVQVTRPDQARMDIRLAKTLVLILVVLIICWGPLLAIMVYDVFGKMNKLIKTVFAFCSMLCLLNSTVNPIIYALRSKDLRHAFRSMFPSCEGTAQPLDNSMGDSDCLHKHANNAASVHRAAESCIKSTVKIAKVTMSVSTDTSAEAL
T1 sequence (P34972 whole entry): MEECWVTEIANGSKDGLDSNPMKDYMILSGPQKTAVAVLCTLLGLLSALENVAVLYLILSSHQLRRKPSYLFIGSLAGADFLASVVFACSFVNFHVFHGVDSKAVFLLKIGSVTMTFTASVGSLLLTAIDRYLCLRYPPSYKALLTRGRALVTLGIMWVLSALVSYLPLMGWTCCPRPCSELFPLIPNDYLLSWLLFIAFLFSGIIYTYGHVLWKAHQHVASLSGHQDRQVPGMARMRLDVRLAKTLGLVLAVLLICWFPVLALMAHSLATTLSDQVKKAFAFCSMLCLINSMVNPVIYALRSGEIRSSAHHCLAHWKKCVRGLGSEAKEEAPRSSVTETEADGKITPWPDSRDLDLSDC

Row | Structure (SMILES) | Ki ([1]; read-out: Ki) | Ki [2] | Ratio Ki [3] | EC50 [4] | Activity [5] | Ki ([1]; read-out: pKi (converted)) | Ki ([1]; hek293, read-out: Ki) | pKi ([1]; hek293)
1 | CC1(C)C(C(=O)c2cn(CCc3ccncc3)c3ccccc23)C1(C)C | 31 nM | 2200 nM | 71 | 162 nM | 100% | – | – | –
2 | CCCCn1cc(C(=O)C2C(C)(C)C2(C)C)c2ccccc21 | 2 nM | 91 nM | 46 | 5 nM | 102% | – | – | –
3 | CC1(C)C(C(=O)c2cn(C[C@@H]3CCCO3)c3ccccc23)C1(C)C | 3.3 nM | 220 nM | 67 | 14 nM | 117% | – | – | –
4 | CC1(C)C(C(=O)c2cn(CCN3CCCCCC3)c3ccccc23)C1(C)C | 26 nM | 790 nM | 30 | 1020 nM | 49% | – | – | –
5 | CC1(C)C(C(=O)c2cn(CCc3cccnc3)c3ccccc23)C1(C)C | 20 nM | > 10000 nM | > 500 | 62 nM | 78% | – | – | –
6 | CC1(C(=O)c2cn(CC3CCOCC3)c3ccccc23)CC(F)(F)C1(F)F (stereo not drawn) | 47 nM | 1450 nM | 31 | 197 nM | 46% | – | – | –
7 | CC1(C)C(C(=O)c2cn(CC3CCOC3)c3ccccc23)C1(C)C (stereo not drawn) | 0.14 nM | 630 nM | 4500 | 6 nM | 102% | 0.49 nM | – | –
8 | O=C(c1cn(CCN2CCOCC2)c2ccccc12)C1CCCCC1 | 138 nM | 1630 nM | 12 | 86 nM | 44% | – | – | –
9 | O=C(c1cn(CCN2CCOCC2)c2ccccc12)C1CCCCCC1 | 11 nM | 362 nM | 33 | 31 nM | 48% | – | – | –
10 | O=C(c1cn(CCN2CCOCC2)c2ccccc12)C1CCC1 | – | > 10000 nM | – | > 10000 nM | – | > 1000 nM | > 1000 nM | –
11 | CC1(C)C(C(=O)c2cn(CCC3CCNCC3)c3ccccc23)C1(C)C | > 1000 nM | > 10000 nM | – | – | – | – | – | < 6
12 | CC1(C(=O)c2cn(CCN3CCOCC3)c3ccccc23)CC1(Cl)Cl (stereo not drawn) | > 1000 nM | > 10000 nM | – | 716 nM | 33% | – | – | < 6
13 | CC1(C)C(C(=O)c2cn(CCN)c3ccccc23)C1(C)C | > 1000 nM | > 10000 nM | – | > 10000 nM | – | – | – | < 6
14 | COCCn1cc(C(=O)C2C(C)(C)C2(C)C)c2ccccc21 | 3.1 nM | 710 nM | 229 | 14 nM | 117% | – | – | –
15 | CC1(C)C(C(=O)c2cn(CCC(N)=O)c3ccccc23)C1(C)C | 220 nM | > 10000 nM | – | 294 nM | 107% | – | – | –
16 | CSCCCCn1cc(C(=O)C2C(C)(C)C2(C)C)c2ccccc21 | 0.4 nM | 39 nM | 98 | 22 nM | 74% | – | – | –
17 | CC1(C)C(C(=O)c2cn(CCCC(F)(F)F)c3ccccc23)C1(C)C | 0.09 nM | 15 nM | 167 | 6 nM | 104% | – | – | –
18 | CC1(C)C(C(=O)c2cn(CCc3nsc(Cl)n3)c3ccccc23)C1(C)C | 8.3 nM | 4200 nM | 506 | 109 nM | 97% | – | – | –
19 | CC1(C)C(C(=O)c2cn(CCC3CCOCC3)c3ccccc23)C1(C)C | 2.8 nM | 92 nM | 33 | 15 nM | 90% | – | – | –
20 | CC1(C)C(C(=O)c2cn(Cc3ccncc3)c3ccccc23)C1(C)C | 3.7 nM | 48 nM | 13 | 30 nM | 99% | – | – | –
21 | O=C(c1cn(CC2CCOCC2)c2ccccc12)C12CC3CC(CC1C3)C2 | 2.1 nM | 73 nM | 35 | 7 nM | 93% | – | – | –
22 | CCCn1cc(C(=O)C2C(C)(C)C2(C)C)c2ccccc21 | 9.2 nM | 4300 nM | 467 | 36 nM | 114% | – | – | –
23 | CN1CCN(CCn2cc(C(=O)C3C(C)(C)C3(C)C)c3ccccc32)CC1 | > 1000 nM | 2150 nM | – | – | – | – | – | < 6
24 | O=C(c1cn(CCN2CCOCC2)c2ccccc12)[C@@H]1CC12CCCCC2 | 35 nM | 3060 nM | 87 | 42 nM | 50% | – | – | –
25 | CC1(C(=O)c2cn(CC3CCOCC3)c3ccccc23)CC1(Cl)Cl (stereo not drawn) | 181 nM | 3360 nM | 19 | 782 nM | 32% | – | – | –

Row | Structure (SMILES) | Ki ([1]; read-out: Ki) | Ki [2] | Ratio Ki [3] | EC50 [4] | Activity [5] | Ki ([1]; read-out: pKi (converted)) | Ki ([1]; hek293, read-out: Ki) | pKi ([1]; hek293)
26 | CC1(C)C(C(=O)c2cn(C[C@H]3CCCO3)c3ccccc23)C1(C)C | 3.8 nM | 720 nM | 189 | 11 nM | 99% | – | – | –
27 | CC1(C)C(C(=O)c2cn(CCN3CCCC3=O)c3ccccc23)C1(C)C | 55 nM | > 10000 nM | > 182 | 55 nM | 97% | 53.7 nM | – | –
28 | CC1(C)C(C(=O)c2cn(CCO)c3ccccc23)C1(C)C | 56 nM | > 10000 nM | > 179 | 440 nM | 85% | – | – | –
29 | CC1(C)C(C(=O)c2cn(CC3OCCO3)c3ccccc23)C1(C)C | 1 nM | 280 nM | 280 | 7 nM | 133% | – | – | –
30 | CC1(C)C(C(=O)c2cn(CCN3CCCCC3)c3ccccc23)C1(C)C | 2.3 nM | 556 nM | 242 | 56 nM | 93% | – | – | –
31 | CC1(C)C(C(=O)c2cn(CCN3C(=O)CCC3=O)c3ccccc23)C1(C)C | 170 nM | > 10000 nM | > 59 | 77 nM | 34% | – | – | –
32 | CC[C@H]1CC[C@H](C(=O)c2cn(CCN3CCOCC3)c3ccccc23)CC1 | 16 nM | 616 nM | 39 | 85 nM | 59% | – | – | –
33 | O=C(c1cn(CC2CCOCC2)c2ccccc12)C1CCCC1 | 11 nM | 131 nM | 12 | 20 nM | 64% | – | – | –
34 | CN1CCCCC1Cn1cc(C(=O)c2cc([N+](=O)[O-])ccc2I)c2ccccc21 (stereo not drawn) | – | – | 110 | – | – | – | – | 7.94
35 | Cc1ncsc1CCn1cc(C(=O)C2C(C)(C)C2(C)C)c2ccccc21 | 18 nM | 2000 nM | 111 | 49 nM | 49% | – | – | –
36 | O=C(c1cn(CC2CCOCC2)c2ccccc12)[C@@H]1CC12CCCCC2 | 2.6 nM | 62 nM | 24 | 14 nM | 86% | – | – | –
37 | CC1(C)C(C(=O)c2cn(CCN3CCNCC3)c3ccccc23)C1(C)C | > 1000 nM | > 10000 nM | – | 2200 nM | 30% | – | – | < 6
38 | CC1(C)C(C(=O)c2cn(Cc3cccnc3)c3ccccc23)C1(C)C | 30 nM | 2030 nM | 68 | 75 nM | 103% | – | – | –
39 | CC1(C)C(C(=O)c2cn(CCc3ccsc3)c3ccccc23)C1(C)C | 1.8 nM | 148 nM | 82 | 70 nM | 108% | – | – | –
40 | CC1(C)C(C(=O)c2cn(Cc3ccccc3)c3ccccc23)C1(C)C | 8.2 nM | 210 nM | 26 | 93 nM | 59% | – | – | –
41 | CC1(C)C(C(=O)c2cn(CCN3CCCC3)c3ccccc23)C1(C)C | 5.8 nM | > 10000 nM | > 1720 | 70 nM | 84% | – | – | –
42 | CC1(C)C(C(=O)c2cn(CCC(=O)O)c3ccccc23)C1(C)C | > 1000 nM | > 10000 nM | – | – | – | – | – | < 6
43 | CN1CCC(CCn2cc(C(=O)C3C(C)(C)C3(C)C)c3ccccc32)CC1 | > 1000 nM | > 10000 nM | – | – | – | – | – | < 6
44 | O=C(c1cn(CCN2CCOCC2)c2ccccc12)C12CC3CC(CC1C3)C2 | 23 nM | > 10000 nM | > 435 | 68 nM | 66% | – | – | –
45 | CN1CCCCC1Cn1cc(C(=O)C2C(C)(C)C2(C)C)c2ccccc21 (stereo not drawn) | 0.48 nM | 5.5 nM | 11 | 628 nM | 48% | – | – | –
46 | CN1CCCC1CCn1cc(C(=O)C2C(C)(C)C2(C)C)c2ccccc21 (stereo not drawn) | > 1000 nM | > 10000 nM | – | – | – | – | – | < 6
47 | O=C(c1cn(CCN2CCOCC2)c2ccccc12)C1CCCC1 | – | > 10000 nM | – | 819 nM | 35% | > 1000 nM | > 1000 nM | –
48 | CC1(C)C(C(=O)c2cn(CCCN3CCOCC3)c3ccccc23)C1(C)C | > 1000 nM | > 10000 nM | – | 1520 nM | 56% | – | – | < 6
49 | CC(C)[C@H]1CC[C@H](C(=O)c2cn(CCN3CCOCC3)c3ccccc23)CC1 | 190 nM | > 10000 nM | > 53 | > 10000 nM | – | – | – | –
50 | CC1(C)C(C(=O)c2cn(C(=O)CC3CCOCC3)c3ccccc23)C1(C)C | > 1000 nM | > 10000 nM | – | – | – | – | – | < 6
